Rows were chosen to be rich in hits. Some 2.2% of all compounds tested hit in one or more screens of this group.
rRNA inh HTS – selective bacterial rRNA inhibition in E. coli. E. coli WT GFP vs humanized-ribosome RFP mutants, fluorescence, 24 h; active compounds read low; DMSO median 0, no signal -100. 350,000 tested, 1.6% active. AID 720706. GFP signal change (wild-type ribosome), % (test concentration not listed);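 active means significant combined selectivity score with lowered wild-type GFP, culture density cut under 30%, mutant RFP and density less affected; inactive means any of these conditions unmet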
PglD DTNB – PglD (C. jejuni) enzyme inhibition; purified PglD enzyme, DTNB colorimetric CoA detection; 360,000 tested, 0.098% active; inhibition, % at 12.5 µM; AID 602405; in the data active means inhibition above about 16%, passing the limit was not always enough
Cneo AK release – causes C. neoformans cell lysis. adenylate kinase release luminescence, 4 h; normalised: neutral wells 0, clomiphene wells 100. lysis activity, % at 15 µM. 360,000 tested, 0.2% active;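 active means mean lysis activity across replicates of at least 80%, whatever share of replicates individually reach that level; inactive means mean lysis activity below 80%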
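Schedule: static 4 h at 37 °C with compound, 1 h detection; system: C. neoformans cells; benchmarks: Clomiphene as positive control; buffer or medium: fresh YPD medium; measure: luminescence rise reflecting yeast cell lysis; measured by: luminescent adenylate kinase detection reagent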
CR mimetic SO – caloric restriction mimetics inhibiting age-related superoxide in yeast; AID 2690; superoxide response (% of plate mean), % at 10 µM; S. cerevisiae aged cells, superoxide DHE fluorescence; active compounds read low; 330,000 tested, 0.18% active;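 active means superoxide response under a set limit, about three screen SD below normal, cut at about 65% in these data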;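 further: yeast aged for seven days with compound at 30 °C before DHE staining; 100% = average MFI of all compound-treated wells on the plate with controls excluded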
SUMO Mot1 rescue – blocks SUMOylation pathway, rescuing yeast Mot1-301 growth; 320,000 tested, 1% active; growth rescue, % at 18.8 µM; AID 2716; S. cerevisiae Mot1-301 growth rescue, ATP luminescence, 38.5C; percent above DMSO median, 100 means doubled;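 active means every valid replicate shows activation above 250% relative to neutral control wells; inactive means the rest, any valid replicate at or below 250%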;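 further: OY570 slx delta 5 strain wells were the positive control but not used for scaling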
Numbers without * were called inactive; · = no result given.

SMILES | rRNA inh HTS | PglD DTNB | Cneo AK release | CR mimetic SO | SUMO Mot1 rescue
C[C@H]1CN([C@@H](C)CO)C(=O)c2cc(NC(=O)Nc3cccc4ccccc34)ccc2O[C@H]1CN(C)C(=O)Nc1cccc2ccccc12 | -1.3 | 2.1 | -9.7 | · | ·
O=C(CCNS(=O)(=O)c1ccc(Cl)cc1)N1CCN(c2ncccn2)CC1 | 2.8 | 0.1 | 6.3 | · | ·
Cc1ccc(S(=O)(=O)N2[C@@H](c3ccc(Cl)cc3)C(C(=O)O)=CC[C@H]2c2cccc(C)c2)cc1 | -21.5* | -3.5 | 1.3 | 95.9 | -12.1
O=c1oc(=S)oc2c1[C@H](c1ccc(Cl)cc1)O[C@H](C1CC1)C2 | -42.5* | · | · | · | ·
C[C@@H]1CCCCO[C@H](CN(C)Cc2ccc(C(=O)O)cc2)[C@H](C)CN([C@@H](C)CO)C(=O)c2cc(NC(=O)Nc3ccccc3)ccc2O1 | -2.3 | 3.8 | 1.6 | · | ·
COc1ccc(NC(=O)Nc2cc(C(C)(C)C)on2)cc1OC | -26.3* | -5.1 | -1.2 | 101.3 | -1.0
C[C@@H](O)C#Cc1cnc2c(c1)C(=O)N([C@@H](C)CO)C[C@H](C)[C@@H](CN(C)C(=O)Cc1ccccn1)O2 | 0.8 | 1.8 | 1.6 | · | ·
CCC(=O)N[C@@H]1C=C[C@@H](CC(=O)NCc2ccccc2F)O[C@H]1CO | 4.2 | -0.4 | -0.6 | · | ·
C[C@@H]1CCCCO[C@H](CN(C)Cc2ccc(Cl)c(Cl)c2)[C@@H](C)CN([C@@H](C)CO)C(=O)c2cc(NS(=O)(=O)c3cn(C)cn3)ccc2O1 | -1.5 | -0.1 | 3.3 | · | ·
O=C(N/N=C/c1ccc([N+](=O)[O-])o1)c1cc2c(ccc3ccccc32)o1 | -23.9* | · | · | · | ·
Cc1ccc(C(=O)Nc2cccc([N+](=O)[O-])c2)cc1S(=O)(=O)Nc1cccc(C(=O)O)c1 | 13.8 | · | · | 92.8 | -11.7
CN(C)CCCNC(=O)C[C@H]1C=C[C@@H](NS(=O)(=O)c2ccccc2)[C@H](CO)O1 | 0.7 | 2.4 | 43.5 | · | ·
O=C(Nc1ccccc1)c1ccc(Br)c(S(=O)(=O)Nc2cccnc2)c1 | · | · | · | 92.4 | 4.3
CCCC(=O)N1CCN(c2ccc(NC(=O)c3ccc([N+](=O)[O-])o3)cc2Cl)CC1 | -38.6* | · | · | · | ·
O=C(CSc1nnc(CNC(=O)c2c(F)cccc2F)o1)NCCc1ccccc1 | 14.0 | 3.1 | -0.6 | 95.6 | -15.3
C[C@H]1CN([C@@H](C)CO)C(=O)c2cccc(NS(=O)(=O)c3cccs3)c2O[C@H]1CN(C)C(=O)NC1CCCCC1 | -0.6 | 1.9 | -3.9 | · | ·
Cc1nc(C(=O)N2CCc3c([nH]c4ccccc34)C2c2ccccn2)cs1 (stereo not given) | -19.7* | · | · | 94.2 | 10.8
O=C1CC(/C=C/c2ccc(Cl)cc2)=Nc2ccccc2N1 | 8.9 | 5.3 | -0.5 | 104.7 | 568.1*
Cn1cc(/C=C2/SC(=O)N(c3ccccc3)C2=O)c2ccccc21 | · | 6.8 | -3.2 | 99.6 | 27.2
O=C(C[C@H]1CC[C@@H](NS(=O)(=O)c2ccccc2)[C@H](CO)O1)NCc1ccccc1F | -0.4 | 0.2 | 2.3 | · | ·
CCOc1ccc(S(=O)(=O)Nc2ccc3c(c2)n(C)c(=O)n3C)cc1 | 6.5 | 1.0 | 2.4 | 102.6 | 1.7
CS(=O)(=O)c1nc(-c2ccc(F)cc2)cc(C(F)(F)F)n1 | -33.6* | · | · | · | ·
O=C1CCCC(O)=C1Sc1cc(Cl)c(Cl)cc1Cl | -22.8* | 1.0 | -1.0 | 105.7 | -6.2
O=C(Nc1ccccc1)N[C@H]1CC[C@@H](CCn2cc(C3(O)CCCC3)nn2)O[C@H]1CO | -1.6 | 2.7 | 12.6 | · | ·
O=C(N/N=C/c1c[nH]c2ccccc12)C1CC1c1ccccc1 (stereo not given) | -27.9* | · | · | 100.6 | -5.2
SMILES | rRNA inh HTS | PglD DTNB | Cneo AK release | CR mimetic SO | SUMO Mot1 rescue
CCOC(=O)c1c(N)sc(C(O)(C(F)(F)F)C(F)(F)F)c1-c1ccc(OC)cc1OC | -26.9* | 5.5 | -3.0 | 92.8 | 16.2
COc1ccccc1C1(CC(=O)Nc2nccs2)CCOC(C(C)C)C1 (stereo not given) | · | · | · | 101.3 | 18.8
Nc1cc(Nc2ccc(Br)cc2)nc(N)n1 | -43.6* | · | · | 97.7 | 96.3
O=C(O)C[C@@H]1C[C@@H]2c3cc(NC(=O)c4ccc5c(c4)OCO5)ccc3O[C@@H]2[C@H](CO)O1 | 4.1 | 2.7 | 3.4 | · | ·
CN(C)/N=C/c1ccc(/C=N/NC(N)=S)o1 | 4.7 | · | · | 99.0 | 422.2*
CCOC(=O)Cn1c(=O)cc(C)c2ccccc21 | 24.3 | · | · | 97.5 | -16.0
C[C@H]1CN([C@@H](C)CO)C(=O)c2cccc(NC(=O)c3ccncc3)c2O[C@H]1CN(C)Cc1ccccc1 | 3.4 | 3.9 | -0.8 | · | ·
O=C(CNCC1CCCO1)Nc1ccc([N+](=O)[O-])cc1C(=O)Nc1ccccc1F (stereo not given) | 12.1 | 2.6 | 1.4 | 102.2 | -11.5
O=C(C[C@H]1CC[C@H]2[C@@H](COC[C@@H](O)CN2C(=O)c2cnccn2)O1)NCc1ccc(F)cc1 | 6.6 | -1.3 | -0.4 | · | ·
CC(C)NC(=O)C(=O)Nc1ccc2c(c1)N(S(=O)(=O)c1cccs1)CCC2 | -18.2* | 3.9 | 2.0 | 81.6 | 11.5
Cc1ccc(S(=O)(=O)N(C)C[C@H]2OCCCC[C@@H](C)Oc3ccc(NS(=O)(=O)c4cccs4)cc3C(=O)N([C@@H](C)CO)C[C@H]2C)cc1 | -4.8 | -6.0 | -1.5 | · | ·
CN(C)CCNc1nc(S(=O)(=O)c2ccccc2)c(Cl)s1 | 4.0 | · | · | 108.8 | 355.4*
Cc1ccc(C)c(NC(=O)C(=O)NCCc2c[nH]c3ccccc23)c1 | -20.8* | 1.5 | 4.9 | 78.1 | -9.4
CCc1c(C)nc2ncnn2c1NCCc1ccc(OC)cc1 | -27.0* | 4.2 | -1.2 | 112.2 | 24.2
Cc1cc(C)c2sc(N(CCCN(C)C)C(=O)c3ccc(Br)s3)nc2c1 | -8.0 | 2.3 | 8.0 | 96.0 | 234.5
Cc1ccc(SCc2c(C(=O)N/N=C/c3ccccc3)nnn2-c2nonc2N)cc1 | -16.3* | · | · | 92.3 | -26.0
CCNc1c([N+](=O)[O-])c(=O)n(CC)c2ccccc12 | -33.5* | -1.4 | 0.1 | 107.2 | -8.1
NC(=O)c1sc(=S)n(-c2ccc(Br)cc2)c1N | -31.0* | 6.8 | -3.5 | 100.9 | 6.4
CC(=O)N1CCSc2ccc(S(=O)(=O)Nc3cccc(C)c3)cc21 | -23.2* | -5.8 | -3.5 | 93.0 | -11.6
Cc1ccc(O)c(C2=NNC(O)(C(F)(F)F)C2)c1 (stereo not given) | · | · | · | 96.8 | 340.4*

Source: PubChem BioAssay (several laboratories)
